From ChEMBL document CHEMBL5214904, “Design, Synthesis, and Biological Evaluation of Boron-Containing Macrocyclic Polyamines and Their Zinc(II) Complexes for Boron Neutron Capture Therapy” (J Med Chem, 2021)

Columns and labels:
[1] = Drug uptake in human HeLa S3 cells assessed as increase in intracellular boron concentration measured per cell at 30 uM measured after 24 hrs by ICP-MS analysis; type: ADME, cell-based; settings: hela s3, 24 h
Outline: (§1)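 Cells seeded at 5 × 10^5/well and grown overnight at 37 °C, 5% CO2, normoxic. A549 in DMEM/10% FBS; HeLa S3 in MEM/10% FBS. Exposed to 30 μM compound for 24 h. Cells washed with PBS ×3 and digested in 60% HNO3 for 24 h at room temperature, then diluted, centrifuged and filtered. Total boron (10B+11B) measured by ICP-MS and normalized per cell from hemocytometer counts of a parallel well. Mean ± SD of triplicates.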

[2] = Drug uptake in human A549 cells assessed as increase in intracellular boron concentration measured per cell at 30 uM measured after 24 hrs by ICP-MS analysis; type: ADME, cell-based; settings: a549, 24 h; outline: as §1
Calf thymus DNA [3] = experiment: Binding affinity to calf thymus DNA assessed as stabilization by measuring change in melting temperature at ratio of 1 by UV/vis spectrophotometric; type: nucleic-acid assay; settings: Bos taurus
Calf thymus DNA [4] = experiment: Binding affinity to calf thymus DNA assessed as stabilization by measuring change in melting temperature at ratio of 5 by UV/vis spectrophotometric; type: nucleic-acid assay; settings: Bos taurus
Calf thymus DNA [5] = experiment: Binding affinity to calf thymus DNA assessed as stabilization by measuring change in melting temperature at ratio of 0.1 by UV/vis spectrophotometric; type: nucleic-acid assay; settings: Bos taurus
Calf thymus DNA [6] = experiment: Binding affinity to calf thymus DNA assessed as stabilization by measuring change in melting temperature at ratio of 0.2 by UV/vis spectrophotometric; type: nucleic-acid assay; settings: Bos taurus
[7] = Drug uptake in human A549 cells assessed as increase in intracellular boron atoms at 30 uM measured after 24 hrs by ICP-MS analysis; type: ADME, cell-based; settings: a549, 24 h; outline: as §1

SMILES	Drug uptake [2]	ΔTm (Calf thymus DNA [3]) [°C]	ΔTm (Calf thymus DNA [4]) [°C]	Drug uptake [7]	further results
c1cc(B2OC3(CCCCC3)C3(CCCCC3)O2)ccc1CN1CCNCCNCCNCCNCC1	Active	3	8	–	Drug uptake [1]: > 2.5 fmol
NCCCCNCCCN	–	–	–	–	ΔTm (Calf thymus DNA [5]): 7 °C; ΔTm (Calf thymus DNA [6]): 12 °C
c1cc(CN2CCNCCNCCNCC2)cc(B2OC3(CCCCC3)C3(CCCCC3)O2)c1	Active	1	6	–	–
c1cc(CN2CCNCCNCC2)cc(B2OC3(CCCCC3)C3(CCCCC3)O2)c1	Active	–	–	Active	–
c1cc(B2OC3(CCCCC3)C3(CCCCC3)O2)ccc1CN1CCNCCNCC1	–	–	–	Active	–
